{"source": "ChEMBL document CHEMBL5260803", "about": "“Discovery of Novel, Orally Bioavailable β-Amino Acid Azaindole Inhibitors of Influenza PB2” (ACS Med Chem Lett, 2017)", "key": {"[1]": {"tested_on": "Influenza A virus", "assay": "Antiviral activity against Influenza A virus A/PR/8/34 infected in MDCK cells assessed as reduction in viral RNA level incubated for 20 hrs by bDNA hybridization method", "type": "functional", "conditions": "A/PR/8/34, MDCK", "in_short": "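Branched-DNA read-out of viral RNA in infected cells. EC90 is the compound concentration at which viral RNA equals 10% of that in control wells.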"}, "[2]": {"molecular_target": "Polymerase basic protein 2 (Influenza A virus (strain A/Puerto Rico/8/1934 H1N1), UniProt P03428)", "sequence (P03428 whole entry, the tested form may be a part)": "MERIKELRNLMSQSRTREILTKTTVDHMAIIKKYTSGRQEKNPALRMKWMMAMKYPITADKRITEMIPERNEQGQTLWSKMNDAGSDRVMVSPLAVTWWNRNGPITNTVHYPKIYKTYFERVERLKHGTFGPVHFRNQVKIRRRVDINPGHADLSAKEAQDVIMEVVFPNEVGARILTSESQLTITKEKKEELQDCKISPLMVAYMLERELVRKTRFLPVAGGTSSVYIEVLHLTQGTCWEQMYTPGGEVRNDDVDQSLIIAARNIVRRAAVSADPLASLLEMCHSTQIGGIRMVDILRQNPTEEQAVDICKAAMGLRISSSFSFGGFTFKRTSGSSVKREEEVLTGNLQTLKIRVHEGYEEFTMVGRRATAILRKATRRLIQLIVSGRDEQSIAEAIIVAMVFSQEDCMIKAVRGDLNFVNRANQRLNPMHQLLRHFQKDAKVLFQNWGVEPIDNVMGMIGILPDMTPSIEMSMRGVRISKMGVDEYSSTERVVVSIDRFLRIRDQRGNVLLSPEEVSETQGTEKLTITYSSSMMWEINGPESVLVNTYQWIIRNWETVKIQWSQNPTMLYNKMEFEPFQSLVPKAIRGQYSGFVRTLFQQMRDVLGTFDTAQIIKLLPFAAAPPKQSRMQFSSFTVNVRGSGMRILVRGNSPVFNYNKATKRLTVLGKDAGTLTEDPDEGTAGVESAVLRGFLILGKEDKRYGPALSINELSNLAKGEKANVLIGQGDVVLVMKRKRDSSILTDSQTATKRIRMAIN", "assay": "Binding affinity to full length Influenza A virus PB2 cap-binding domain assessed as dissociation constant incubated for 60 mins by fluorescence polarization assay", "in_short": "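Fluorescence polarization competition binding assay against the cap-binding domain of the PB2 subunit, giving Kd.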"}, "[3]": {"assay": "AUC in mouse at 30 mg/kg, po", "type": "ADME, organism-based", "design": "dose 30 mg/kg, route po", "conditions": "in vivo"}, "[4]": {"assay": "Cmax in mouse at 30 mg/kg, po", "type": "ADME, organism-based", "design": "dose 30 mg/kg, route po", "conditions": "in vivo"}, "[5]": {"assay": "Stability in rat S9 fraction assessed as compound remaining at 1 uM", "type": "ADME, subcellular", "conditions": "read-out: Stability"}, "[6]": {"assay": "Stability in human S9 fraction assessed as compound remaining at 1 uM", "type": "ADME, subcellular", "conditions": "read-out: Stability"}, "[7]": {"tested_on": "Influenza A virus", "assay": "Antiviral activity against Influenza A virus A/PR/8/34 infected in BALB/C mouse model assessed as increase in survival at 10 to 60 mg/kg, po administered twice daily for 10 days from 48 hrs post-infection and measured for 21 days", "type": "functional, organism-based", "conditions": "dose 10-60 mg/kg, time 21.0 day", "in_short": "(§1)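 Male BALB/c mice, 8 per group, inoculated intranasally with mouse-adapted A/PR/8/34 at 5e3 TCID50/mouse. Oral dosing twice daily for 10 days, starting 48 h after infection, at 10, 30 or 60 mg/kg. Survival and body weight were tracked against untreated controls.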"}, "[8]": {"tested_on": "Influenza A virus", "assay": "Antiviral activity against Influenza A virus A/PR/8/34 infected in BALB/C mouse model assessed as increase in survival at 10 mg/kg, po administered twice daily for 10 days from 48 hrs post-infection and measured for 21 days", "type": "functional, organism-based", "conditions": "time 21.0 day", "in_short": "as §1"}, "[9]": {"assay": "Clearance in rat at 1 mg/kg, iv", "type": "ADME, organism-based", "conditions": "in vivo"}, "[10]": {"assay": "Half-life in rat at 1 mg/kg, iv", "type": "ADME, organism-based", "conditions": "in vivo"}, "[11]": {"assay": "AUC in rat at 3 mg/kg, po", "type": "ADME, organism-based", "design": "dose 3 mg/kg, route po", "conditions": "in vivo"}, "[12]": {"tested_on": "Influenza A virus", "assay": "Antiviral activity against oseltamivir sensitive Influenza A virus A/Georgia/17/2006 (H1N1) infected in MDCK cells incubated for 72 hrs by cell protection assay", "type": "functional, organism-based", "in_short": "(§2)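 MDCK cells incubated with test compound and influenza A virus for 72 h. EC50 is the concentration giving 50% cell protection, reported as the mean of N=3. Oseltamivir resistant or sensitive status was assigned by externally validated phenotypic or genetic analysis.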"}, "[13]": {"tested_on": "Influenza A virus", "assay": "Antiviral activity against oseltamivir sensitive Influenza A virus A/[…]/8/34 (H1N1) infected in MDCK cells incubated for 72 hrs by cell protection assay", "type": "functional, organism-based", "in_short": "as §2"}, "[14]": {"tested_on": "Influenza A virus", "assay": "Antiviral activity against oseltamivir sensitive Influenza A virus A/Henan/Jinshui/147/2007 (H3N2) infected in MDCK cells incubated for 72 hrs by cell protection assay", "type": "functional, organism-based", "in_short": "as §2"}, "[15]": {"tested_on": "Influenza A virus", "assay": "Antiviral activity against oseltamivir sensitive Influenza A virus A/California/07/2009 (H1N1) infected in MDCK cells incubated for 72 hrs by cell protection assay", "type": "functional, organism-based", "in_short": "as §2"}, "[16]": {"tested_on": "Influenza A virus", "assay": "Antiviral activity against oseltamivir sensitive Influenza A virus A/Vietnam/1203/2004 (H5N1) infected in MDCK cells incubated for 72 hrs by cell protection assay", "type": "functional, organism-based"}, "[17]": {"assay": "Toxicity in BALB/C mouse model of influenza infected with Influenza A virus A/PR/8/34 assessed as body weight loss administered orally twice daily for 10 days from 48 hrs post-infection and measured for 21 days", "conditions": "in vivo, po, 504 h, dose 10-60 mg/kg, time 21 day", "in_short": "as §1"}}, "note": "Calls of active or inactive are those of the source. The rule behind the calls is not given here.", "data": [{"smiles": "C[C@](CC(=O)O)(Nc1nc(-c2c[nH]c3ncc(F)cc23)ncc1F)C1CCC1", "values": [{"measurement": "EC90", "setting": "[1]", "value": 10, "unit": "nM"}, {"measurement": "Kd", "setting": "[2]", "value": "< 3", "unit": "nM"}, {"measurement": "AUC", "setting": "[3]", "value": 6700, "unit": "ng·h/mL"}, {"measurement": "Cmax", "setting": "[4]", "value": 7400, "unit": "ng/mL"}, {"measurement": "remaining at 1 µM", "setting": "[5]", "value": 100, "unit": "%"}, {"measurement": "remaining at 1 µM", "setting": "[6]", "value": 94, "unit": "%"}, {"measurement": "Activity", "setting": "[7]", "value": "Active"}]}, {"smiles": "CCOC(=O)C1=C[C@@H](OC(CC)CC)[C@H](NC(C)=O)[C@@H](N)C1", "values": [{"measurement": "Activity", "setting": "[8]", "value": "inactive"}]}, {"smiles": "CCC(CC)C(CC(=O)O)Nc1nc(-c2c[nH]c3ncc(F)cc23)ncc1F", "note": "(racemic)", "values": [{"measurement": "EC90", "setting": "[1]", "value": 340, "unit": "nM"}]}, {"smiles": "CC1([C@@H](CC(=O)O)Nc2nc(-c3c[nH]c4ncc(F)cc34)ncc2F)CCCC1", "values": [{"measurement": "EC90", "setting": "[1]", "value": 20, "unit": "nM"}, {"measurement": "Kd", "setting": "[2]", "value": "< 3", "unit": "nM"}]}, {"smiles": "CC(C)(C)[C@H](CC(=O)O)Nc1nc(-c2c[nH]c3ncc(F)cc23)ncc1F", "values": [{"measurement": "EC90", "setting": "[1]", "value": "> 6650", "unit": "nM"}, {"measurement": "Kd", "setting": "[2]", "value": 150, "unit": "nM"}]}, {"smiles": "CC(C)(C)[C@@H](CC(=O)O)Nc1nc(-c2c[nH]c3ncc(F)cc23)ncc1F", "values": [{"measurement": "EC90", "setting": "[1]", "value": 30, "unit": "nM"}, {"measurement": "Kd", "setting": "[2]", "value": 3, "unit": "nM"}, {"measurement": "clearance", "setting": "[9]", "value": 8, "unit": "mL/min/kg"}, {"measurement": "half-life", "setting": "[10]", "value": 9.9, "unit": "h"}, {"measurement": "AUC", "setting": "[11]", "value": 3300, "unit": "ng·h/mL"}, {"measurement": "AUC", "setting": "[3]", "value": 7200, "unit": "ng·h/mL"}, {"measurement": "Cmax", "setting": "[4]", "value": 11800, "unit": "ng/mL"}, {"measurement": "EC50", "setting": "[12]", "value": 9, "unit": "nM"}, {"measurement": "EC50", "setting": "[13]", "value": 14, "unit": "nM"}, {"measurement": "EC50", "setting": "[14]", "value": 19, "unit": "nM"}, {"measurement": "EC50", "setting": "[15]", "value": 4, "unit": "nM"}, {"measurement": "EC50", "setting": "[16]", "value": 4, "unit": "nM"}, {"measurement": "Activity", "setting": "[7]", "value": "Active"}, {"measurement": "Activity", "setting": "[17]", "value": "Non-Toxic"}]}, {"smiles": "CC(C)(C(CC(=O)O)Nc1nc(-c2c[nH]c3ncc(F)cc23)ncc1F)C(F)(F)F", "note": "(racemic)", "values": [{"measurement": "EC90", "setting": "[1]", "value": 520, "unit": "nM"}]}, {"smiles": "O=C(O)C[C@@H](Nc1nc(-c2c[nH]c3ncc(F)cc23)ncc1F)C1CCC1", "values": [{"measurement": "EC90", "setting": "[1]", "value": 780, "unit": "nM"}]}, {"smiles": "CCC(C)(C)[C@@H](CC(=O)O)Nc1nc(-c2c[nH]c3ncc(F)cc23)ncc1F", "values": [{"measurement": "EC90", "setting": "[1]", "value": 60, "unit": "nM"}, {"measurement": "Kd", "setting": "[2]", "value": "< 3", "unit": "nM"}]}, {"smiles": "CC(C)(C)[C@@H](CC(=O)O)Nc1nc(-c2c[nH]c3ncc(Cl)cc23)ncc1F", "values": [{"measurement": "EC90", "setting": "[1]", "value": 23, "unit": "nM"}, {"measurement": "Kd", "setting": "[2]", "value": "< 3", "unit": "nM"}]}, {"smiles": "CC(C)[C@@H](CC(=O)O)Nc1nc(-c2c[nH]c3ncc(F)cc23)ncc1F", "values": [{"measurement": "EC90", "setting": "[1]", "value": 590, "unit": "nM"}]}, {"smiles": "CC(C)(C)[C@H](CC(=O)O)Nc1nc(-c2c[nH]c3ncc(Cl)cc23)ncc1F", "values": [{"measurement": "EC90", "setting": "[1]", "value": "> 3300", "unit": "nM"}, {"measurement": "Kd", "setting": "[2]", "value": 200, "unit": "nM"}]}, {"smiles": "CC1([C@@H](CC(=O)O)Nc2nc(-c3c[nH]c4ncc(F)cc34)ncc2F)CC1", "values": [{"measurement": "EC90", "setting": "[1]", "value": 670, "unit": "nM"}]}, {"smiles": "CC1(C(CC(=O)O)Nc2nc(-c3c[nH]c4ncc(F)cc34)ncc2F)CCCCC1", "note": "(racemic)", "values": [{"measurement": "EC90", "setting": "[1]", "value": 120, "unit": "nM"}, {"measurement": "Kd", "setting": "[2]", "value": "< 3", "unit": "nM"}]}]}
